From ChEMBL document CHEMBL4229408 (Bioorg Med Chem, 2018) come the findings set out here.

Series [1] in a line: Antiproliferative activity against human CAR cells after 48 hrs by MTT assay. It is filed as functional, cell-based. Put shortly: (§1)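 CAR cells (CAL27 made cisplatin-resistant by 10 cycles of 10–80 μM cisplatin) kept in DMEM/10% FBS with 80 μM cisplatin. Seeded 2×10^4 cells/well and exposed to 0, 25, 50, 75 and 100 μM for 48 or 72 h, with 0.5% DMSO as vehicle. MTT (500 μg/ml) added for 4 h at 37 °C, formazan dissolved in DMSO, A570 read as % of control, IC50 derived.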

Series [2] can be described thus: Antiproliferative activity against human CAR cells after 72 hrs by MTT assay. It counts as functional, cell-based. In outline:
as §1

Series [3] can be described thus: Antitumor activity against human CAR cells xenografted in BALB/c nude mouse assessed as inhibition of tumor weight at 100 mg/kg, po qd administered for 30 days measured on day 31 relative to control. It counts as functional. On the set-up: scale not given: the % may be the effect or the level left. Put shortly: (§2)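 Male BALB/c nude mice, four weeks old, implanted subcutaneously in the flank with CAR cells (cisplatin-resistant CAL27 kept in 80 μM cisplatin), 1×10^7 cells/mouse in 0.2 mL medium:Matrigel 1:1. Dosing began at ~50 mm3 tumors (day 22), eight mice/group, oral once daily for 30 days; vehicle 1,2-propanediol. Sacrificed day 31; excised tumors weighed, compared to vehicle controls.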

The subject of series [4] is Mus musculus. Description: Toxicity in BALB/c nude mouse xenografted with human CAR cells assessed as total protein levels in blood at 100 mg/kg, po qd administered for 30 days measured on day 31 (reference value: 5.6 +/- 0.283 g/dL). The settings on record: in vivo, 720 h. It is filed as organism-based.
For series [5], the system named is Mus musculus. The series can be described thus: Toxicity in BALB/c nude mouse xenografted with human CAR cells assessed as creatinine levels in blood at 50 mg/kg, po qd administered for 30 days measured on day 31 (reference value: 1 +/- 0.18 mg/dL). To be noted: in vivo, 720 h. It is filed as organism-based.
The test system of series [6] is Mus musculus. Description: Toxicity in BALB/c nude mouse xenografted with human CAR cells assessed as albumin levels in blood at 100 mg/kg, po qd administered for 30 days measured on day 31 (reference value: 3.45 +/- 0.138 g/dL). It counts as organism-based. To be noted: in vivo, 720 h.
Series [7] is described as follows: Antitumor activity against human CAR cells xenografted in BALB/c nude mouse assessed as tumor weight at 25 mg/kg, po qd administered for 30 days measured on day 31 relative to control. It is filed as functional. In outline: as §2
The test system of series [8] is Mus musculus. The series can be described thus: Toxicity in BALB/c nude mouse xenografted with human CAR cells assessed as creatinine levels in blood at 25 mg/kg, po qd administered for 30 days measured on day 31 (reference value: 1 +/- 0.18 mg/dL). It is filed as organism-based. The settings on record: in vivo, 720 h.
The test system of series [9] is Mus musculus. The series can be described thus: Toxicity in BALB/c nude mouse xenografted with human CAR cells assessed as uric acid levels in blood at 25 mg/kg, po qd administered for 30 days measured on day 31 (reference value: 4.65 +/- 0.864 mg/dL). It is filed as organism-based. To be noted: in vivo, 720 h.
The test system of series [10] is Mus musculus. The series can be described thus: Toxicity in BALB/c nude mouse xenografted with human CAR cells assessed as change in food consumption at 25 to 100 mg/kg, po qd administered for 30 days measured during compound dosing. It counts as organism-based. The settings on record: in vivo, 720 h. Put shortly: (§3)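 During the 30-day once-daily oral dosing (25–100 mg/kg) of CAR-xenografted nude mice, body weight, food intake and behaviour were tracked and compared with vehicle-treated controls.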

A short description of series [11]: Prodrug conversion in Sprague-Dawley rat whole blood assessed as formation of pterostilbene-4'-O-sulfate by measuring Tmax of metabolite at 100 mg/kg, po using HPbetaCD, PEG300, H2O formulation at 20:10:70 by LC-MS method. It counts as ADME, organism-based. To be noted: in vivo. Put shortly:
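Male Sprague-Dawley rats (200–220 g), n = 3, given a single oral 100 mg/kg dose in HPβCD:PEG300:H2O 20:10:70 (10 mg/mL). Tail-vein blood collected into heparin at 0.5–24 h (0.5, 1, 1.5, 2, 3, 4, 5, 6, 8, 24 h).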

Series [12] deals with Mus musculus. The series can be described thus: Toxicity in BALB/c nude mouse xenografted with human CAR cells assessed as change in body weight at 25 to 100 mg/kg, po qd administered for 30 days measured during compound dosing. It is filed as organism-based. The settings on record: in vivo, 720 h. Put shortly: as §3
Series [13] relates to Mus musculus. Description: Toxicity in BALB/c nude mouse xenografted with human CAR cells assessed as albumin levels in blood at 50 mg/kg, po qd administered for 30 days measured on day 31 (reference value: 3.45 +/- 0.138 g/dL). It is filed as organism-based. To be noted: in vivo, 720 h.
The subject of series [14] is Mus musculus. Description: Toxicity in BALB/c nude mouse xenografted with human CAR cells assessed as glucose levels in blood at 50 mg/kg, po qd administered for 30 days measured on day 31 (reference value: 180 +/- 10.392 mg/dL). It counts as organism-based. To be noted: in vivo, 720 h.
Series [15] deals with Mus musculus. The series can be described thus: Toxicity in BALB/c nude mouse xenografted with human CAR cells assessed as creatinine levels in blood at 100 mg/kg, po qd administered for 30 days measured on day 31 (reference value: 1 +/- 0.18 mg/dL). It is filed as organism-based. To be noted: in vivo, 720 h.
The test system of series [16] is Mus musculus. The series can be described thus: Toxicity in BALB/c nude mouse xenografted with human CAR cells assessed as change in behavior at 25 to 100 mg/kg, po qd administered for 30 days measured during compound dosing. To be noted: in vivo, 720 h. It is filed as organism-based. Put shortly:
as §3

Series [17] has as its system Mus musculus. Description: Toxicity in BALB/c nude mouse xenografted with human CAR cells assessed as uric acid levels in blood at 50 mg/kg, po qd administered for 30 days measured on day 31 (reference value: 4.65 +/- 0.864 mg/dL). It counts as organism-based. The settings on record: in vivo, 720 h.
Series [18] has as its system Mus musculus. The series can be described thus: Toxicity in BALB/c nude mouse xenografted with human CAR cells assessed as uric acid levels in blood at 100 mg/kg, po qd administered for 30 days measured on day 31 (reference value: 4.65 +/- 0.864 mg/dL). It is filed as organism-based. To be noted: in vivo, 720 h.
A short description of series [19]: Antitumor activity against human CAR cells xenografted in BALB/c nude mouse assessed as inhibition of tumor weight at 50 mg/kg, po qd administered for 30 days measured on day 31 relative to control. On the set-up: scale not given: the % may be the effect or the level left. It counts as functional. In outline: as §2
Series [20] relates to Mus musculus. Description: Toxicity in BALB/c nude mouse xenografted with human CAR cells assessed as glucose levels in blood at 25 mg/kg, po qd administered for 30 days measured on day 31 (reference value: 180 +/- 10.392 mg/dL). It counts as organism-based. The settings on record: in vivo, 720 h.
The subject of series [21] is Mus musculus. Description: Toxicity in BALB/c nude mouse xenografted with human CAR cells assessed as total protein levels in blood at 25 mg/kg, po qd administered for 30 days measured on day 31 (reference value: 5.6 +/- 0.283 g/dL). It counts as organism-based. The settings on record: in vivo, 720 h.
The test system of series [22] is Mus musculus. The series can be described thus: Toxicity in BALB/c nude mouse xenografted with human CAR cells assessed as blood urea nitrogen levels in blood at 25 mg/kg, po qd administered for 30 days measured on day 31 (reference value: 27.7 +/- 4.116 mg/dL). It counts as organism-based. To be noted: in vivo, 720 h.
The test system of series [23] is Mus musculus. Description: Toxicity in BALB/c nude mouse xenografted with human CAR cells assessed as blood urea nitrogen levels in blood at 100 mg/kg, po qd administered for 30 days measured on day 31 (reference value: 27.7 +/- 4.116 mg/dL). To be noted: in vivo, 720 h. It counts as organism-based.
Series [24] relates to Mus musculus. Description: Toxicity in BALB/c nude mouse xenografted with human CAR cells assessed as total protein levels in blood at 50 mg/kg, po qd administered for 30 days measured on day 31 (reference value: 5.6 +/- 0.283 g/dL). It counts as organism-based. To be noted: in vivo, 720 h.
In series [25] the test system is Mus musculus. Description: Toxicity in BALB/c nude mouse xenografted with human CAR cells assessed as blood urea nitrogen levels in blood at 50 mg/kg, po qd administered for 30 days measured on day 31 (reference value: 27.7 +/- 4.116 mg/dL). It counts as organism-based. The settings on record: in vivo, 720 h.
In series [26] the test system is Mus musculus. Description: Toxicity in BALB/c nude mouse xenografted with human CAR cells assessed as glucose levels in blood at 100 mg/kg, po qd administered for 30 days measured on day 31 (reference value: 180 +/- 10.392 mg/dL). The settings on record: in vivo, 720 h. It is filed as organism-based.
The subject of series [27] is Mus musculus. Description: Toxicity in BALB/c nude mouse xenografted with human CAR cells assessed as albumin levels in blood at 25 mg/kg, po qd administered for 30 days measured on day 31 (reference value: 3.45 +/- 0.138 g/dL). It is filed as organism-based. The settings on record: in vivo, 720 h.

With `COc1ccc(/C=C/c2cc(OC(=O)C(C)(CO)CO)cc(OC(=O)C(C)(CO)CO)c2)cc1`, the IC50 in series [1] came to 73.9 µM; in series [2] it was 70.8 µM.

With `COc1ccc(/C=C/c2cc(OC)cc(OC(=O)C(C)(CO)CO)c2)cc1`, the 50% inhibitory concentration (IC50) in series [1] is 64.2 µM; in [2], 67.3 µM.

Turning to `COc1ccc(/C=C/c2cc(O)cc(OC)c2)cc1`, the figures for the concentration for half-maximal inhibition (IC50) in [1] and in series [2] were 100 µM and 98.3 µM, respectively.

`CC(=O)Oc1cc(/C=C/c2ccc(OC(=O)C(C)(CO)CO)cc2)cc(OC(=O)C(C)(CO)CO)c1`: the IC50 was 122 µM in series [1] and 119 µM in series [2].

`COc1cc(O)cc(/C=C/c2ccc(OC(=O)C(C)(CO)CO)cc2)c1` came in with an IC50 in series [2] of 64 µM.

In the case of `COc1cc(/C=C/c2ccc(OC(=O)C(C)(CO)CO)cc2)cc(OC(=O)C(C)(CO)CO)c1`, the IC50 in [1] amounted to 56.5 µM; in series [2], 59.8 µM.

`Oc1ccc(/C=C/c2cc(O)cc(O)c2)cc1` [RESVERATROL]: inhibition in series [2] was half-maximal at 88.3 µM (IC50).

Turning to `COc1cc(/C=C/c2ccc(OC(=O)C(C)(CO)CO)cc2)cc(OC(C)=O)c1`, the IC50 turned out to be 52 µM in series [1] and 50.3 µM in [2].

Regarding `COc1cc(/C=C/c2ccc(OC(=O)C(C)(CO)CO)cc2)cc(OC)c1`, the Activity in [3] turned out to be 22%; in series [4], 5.283 g/dL; in [5] it was 0.91 mg/dL; in series [6] it was 3.4 g/dL; in [7], 60%; in series [8], 1.133 mg/dL. The Activity is 4.567 mg/dL in series [9]; “Non-Toxic” in series [10]; “Non-Toxic” in series [12]; 3.417 g/dL in series [13]; 172.5 mg/dL in series [14]; 0.83 mg/dL in series [15]. Also, the Activity result is “Non-Toxic” in [16]; 5.45 mg/dL in series [17]; 5.05 mg/dL in series [18]; 47% in [19]; 181.333 mg/dL in series [20]; 5.383 g/dL in series [21]. Also, the Activity turned out to be 28.2 mg/dL in series [22]; 29.25 mg/dL in series [23]; 5.583 g/dL in [24]; 30.95 mg/dL in series [25]; 196.5 mg/dL in [26]; 3.666 g/dL in series [27]. The Tmax in series [11] was found to be 2 h. Further, the values for the IC50 in [1] and in series [2] were 73.2 µM and 32.6 µM, respectively.

Consider `CC(CO)(CO)C(=O)Oc1ccc(/C=C/c2cc(OC(=O)C(C)(CO)CO)cc(OC(=O)C(C)(CO)CO)c2)cc1`, for which the IC50 in series [2] came to 124 µM.

`CC(CO)(CO)C(=O)Oc1cc(O)cc(/C=C/c2ccc(O)cc2)c1` registered an IC50 in series [1] of 54.9 µM.

Turning to `CC(=O)Oc1cc(/C=C/c2ccc(OC(=O)C(C)(CO)CO)cc2)cc(OC(C)=O)c1`, the IC50 in [1] is 103 µM; in [2], 116 µM.
